Assay results: paper PMC11064185 (ACS Omega, 2024)

What was measured:
[1] = target: α-glucosidase (Saccharomyces cerevisiae, UniProt P53341); test: affinity ultrafiltration UPLC–Q-TOF–MS/MS screening, binding rate; conditions: peak area reduction in CGB extract after ultrafiltration
Summary of the method: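 95% ethanol reflux extract of whole herb: three 3 h extractions at 1:13 m/v, then concentrated and dried. Extract incubated with yeast α-glucosidase and ultrafiltered on a 10 kDa membrane. Bound ligands released from the retentate with methanol and identified by UPLC-Q-TOF-MS/MS.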

[2] = target: Saccharomyces cerevisiae α-glucosidase (Saccharomyces cerevisiae, UniProt P53341); test: α-glucosidase inhibition assay; type: biochemical
Sequence of Saccharomyces cerevisiae α-glucosidase (P53341 whole entry): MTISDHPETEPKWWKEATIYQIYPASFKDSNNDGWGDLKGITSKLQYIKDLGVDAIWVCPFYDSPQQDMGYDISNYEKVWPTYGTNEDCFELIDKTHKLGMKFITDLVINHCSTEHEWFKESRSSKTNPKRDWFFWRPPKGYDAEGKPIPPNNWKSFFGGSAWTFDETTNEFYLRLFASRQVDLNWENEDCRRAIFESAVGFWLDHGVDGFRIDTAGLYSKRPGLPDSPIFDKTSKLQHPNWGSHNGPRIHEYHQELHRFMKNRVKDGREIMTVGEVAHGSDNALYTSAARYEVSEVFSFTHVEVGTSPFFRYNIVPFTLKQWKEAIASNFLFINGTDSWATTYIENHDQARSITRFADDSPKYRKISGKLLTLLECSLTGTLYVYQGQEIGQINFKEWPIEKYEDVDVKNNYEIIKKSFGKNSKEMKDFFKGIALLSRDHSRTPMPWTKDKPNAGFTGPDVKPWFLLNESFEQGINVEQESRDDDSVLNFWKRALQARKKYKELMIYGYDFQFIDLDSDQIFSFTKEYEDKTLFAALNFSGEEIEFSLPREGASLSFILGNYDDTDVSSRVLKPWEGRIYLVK

Sequence of α-glucosidase (P53341 whole entry): as above

| Compound | AD (affinity degree, binding rate to α-glucosidase) [1] [%] | IC50 [2] [µM] |
| --- | --- | --- |
| COc1c(-c2ccc(O)c(O)c2)oc2cc(O)cc(O)c2c1=O [3-O-methylquercetin] | 17.2 | 436.35 ± 0.01 |
| O=c1c(O[C@@H]2O[C@H](CO)[C@H](O)[C@H](O)[C@H]2O)c(-c2ccc(O)c(O)c2)oc2cc(O)cc(O)c12 [hyperoside] | 23.4 | 1072.4 ± 0.54 |
| O=c1c(O)c(-c2ccc(O)c(O)c2)oc2cc(O)cc(O)c12 [quercetin] | 12.4 |  |
